Data on 17 compounds can be found in ChEMBL document CHEMBL1125029, “Chemical and biochemical studies of 2-propynylpyrrolidine derivatives. Restricted-rotation analogues of N-methyl-N-(1-methyl-4-pyrrolidino-2-butynyl)acetamide (BM-5)” (J Med Chem, 1990).

What is called Ki is a measure of affinity in units of concentration, obtained from inhibition or displacement.

The target of assay [1] is T1, Muscarinic acetylcholine receptor M1 (Rattus norvegicus) (UniProt P08482).
T1 sequence (whole entry): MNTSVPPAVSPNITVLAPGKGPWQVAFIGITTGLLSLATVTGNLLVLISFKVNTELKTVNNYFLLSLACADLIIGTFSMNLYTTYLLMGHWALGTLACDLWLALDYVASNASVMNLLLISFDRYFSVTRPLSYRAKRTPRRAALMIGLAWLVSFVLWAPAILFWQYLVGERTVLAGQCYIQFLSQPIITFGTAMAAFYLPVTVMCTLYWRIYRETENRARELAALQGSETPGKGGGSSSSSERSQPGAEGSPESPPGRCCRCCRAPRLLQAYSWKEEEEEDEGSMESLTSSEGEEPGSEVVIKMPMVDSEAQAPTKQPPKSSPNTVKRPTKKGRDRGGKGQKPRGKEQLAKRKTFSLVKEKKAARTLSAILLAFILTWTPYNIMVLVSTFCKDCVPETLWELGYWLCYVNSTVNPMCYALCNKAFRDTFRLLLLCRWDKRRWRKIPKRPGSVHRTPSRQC
The assay can be described thus: Muscarinic 1 receptor agonistic activity as the selectivity ratio of Ki against [3H]-QNB to that of [3H]PZ. In kind it is functional.

Assay [2] concerns the target Muscarinic acetylcholine receptor. The assay can be described thus: Binding activity to the muscarinic acetylcholine receptor in rat cortex, assayed using [3H]PZ as a radioligand. In kind it is tissue-based. In outline:
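Rat (male Wistar, 200-250 g) cortex homogenized in ice-cold Na/K phosphate buffer pH 7.4, diluted 1:400, ~0.55 mg protein per 2.0 mL. 0.1 nM radioligand (84.1 Ci/mmol), made fresh just before use. Unlabeled competitor at final 10^-12 to 10^-3 M. 10 μM atropine for nonspecific. Filtered, counted by liquid scintillation. One-site competitive fit gives apparent Ki.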

The target is the same in assay [3]. The assay can be described thus: Binding activity to the muscarinic acetylcholine receptor in rat cortex, assayed using [3H]CD as a radioligand. In kind it is tissue-based. In outline:
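Male Wistar rat cerebral cortex homogenate in 10 mM Na/K phosphate pH 7.4, diluted 1:300 (wet wt/v), ~0.75 mg protein per 2.0 mL. 1 nM radioligand (55.5 Ci/mmol), prepared fresh in buffer. Competitor 10^-12 to 10^-3 M. Nonspecific binding with 10 μM atropine. Rapid filtration on PEI-treated filters, scintillation counting. Apparent Ki by one-site competitive nonlinear regression.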

Assay [4] shares this target. The assay can be described thus: Binding activity to muscarinic acetylcholine receptor in rat heart, assayed using [3H]-QNB as a radioligand. Summed up: (§1)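 Male Wistar rat heart ventricles flushed, minced, Polytron-homogenized in 10 mM Na/K phosphate pH 7.4, spun 48000 g 15 min 4 °C, resuspended, gauze-filtered, diluted 1:750, 0.15-0.2 mg protein/2.0 mL. 10 μM Gpp(NH)p added to homogenate for line 3. Competitor 10^-12 to 10^-3 M. 10 μM atropine nonspecific. Filtration, scintillation counting. Ki from one-site fit.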

The target of assay [5] is Muscarinic receptor M1 and M2 (Rattus norvegicus) (UniProt P08482+P10980). The assay can be described thus: The agonist ratio as the ratio of Ki against [3H]QNB to that of [3H]-CD. In kind it is functional.
In assay [6] the target is T2, Muscarinic acetylcholine receptor M2 (Rattus norvegicus) (UniProt P10980).
T2 sequence (whole entry): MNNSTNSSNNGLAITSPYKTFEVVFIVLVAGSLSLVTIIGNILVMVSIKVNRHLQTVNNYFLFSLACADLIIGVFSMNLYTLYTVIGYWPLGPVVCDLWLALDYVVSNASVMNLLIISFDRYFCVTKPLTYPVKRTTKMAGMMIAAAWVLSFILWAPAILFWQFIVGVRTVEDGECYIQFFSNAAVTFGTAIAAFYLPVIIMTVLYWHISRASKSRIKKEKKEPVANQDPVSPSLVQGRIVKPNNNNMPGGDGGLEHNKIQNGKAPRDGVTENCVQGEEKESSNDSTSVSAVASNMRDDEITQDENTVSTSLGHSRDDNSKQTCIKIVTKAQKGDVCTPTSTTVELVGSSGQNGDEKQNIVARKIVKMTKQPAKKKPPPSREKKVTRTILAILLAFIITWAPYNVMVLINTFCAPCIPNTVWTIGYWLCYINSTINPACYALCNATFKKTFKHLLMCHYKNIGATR
Description: Muscarinic 2 receptor agonistic activity was determined as the selectivity ratio of Ki against [3H]QNB+ Gpp(NH)p to that of [3H]QNB. In kind it is functional.

Assay [7] concerns the target T1, Muscarinic acetylcholine receptor M1 (Rattus norvegicus). The assay can be described thus: Muscarinic 1 receptor agonistic activity as the selectivity ratio of Ki against [3H]-QNB+ Gpp(NH)p to that of [3H]PZ. In kind it is functional.
Assay [8] deals with Muscarinic acetylcholine receptor. Description: Binding activity against Muscarinic acetylcholine receptor in rat cortex, using [3H]QNB as a radioligand. In kind it is tissue-based. In outline: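 Competitor at final 10^-12 to 10^-3 M. 10 μM atropine defines nonspecific binding. Filtration on PEI-soaked GF/B filters, scintillation counting. Apparent Ki from one-site competitive nonlinear fit.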

Assay [9] has the same target. Description: Binding activity to muscarinic acetylcholine receptor in rat heart, assayed using [3H]QNB as a radioligand in the presence of Gpp(NH)p. Summed up: as §1

As for `CC(=O)N1CCC[C@@H]1C#CC[N+](C)(C)C`, the Ratio in [1] stood at 1.3; in [5], 20.3; in assay [6], 2.6; in assay [7], 3.4. For the same compound, the Ki in assay [2] amounted to 1630 nM; in assay [3], 110 nM; in assay [4], 2070 nM; in assay [8], 2230 nM; in assay [9] it was 5470 nM.

For the compound `O=CN1CCC[C@@H]1C#CCN1CCCC1`, the Ratio turned out to be 2.7 in assay [1], 0.7 in assay [5], 1 in assay [6] and 2.5 in [7]. The Ki in [2] amounted to 1180 nM; in [3], 3350 nM; in assay [4], 3260 nM; in [8] it was 2390 nM; in assay [9], 3120 nM.

For `CC(C)(C)OC(=O)N1CCC[C@@H]1C#CCN1CCCC1`, the Ratio in assay [1] worked out at 3.1; in [5], 3; in assay [6], 1.5; in assay [7] it was 4.7. Moreover, the Ki in assay [2] turned out to be 420 nM; in assay [3] it was 220 nM; in assay [4], 1320 nM; in [8], 660 nM; in [9], 1960 nM.

For `CN(C)CC#C[C@H]1CCCN1C(=O)OC(C)(C)C`, the Ratio in assay [1] stood at 0.9; in assay [5], 12.8; in [6] it was 3.8; in [7] it was 3.5. Also, the Ki in assay [2] stood at 5600 nM; in assay [3] it was 250 nM; in assay [4], 5160 nM; in [8], 3200 nM; in [9], 19600 nM.

For `CS(=O)(=O)N1CCC[C@@H]1C#CCN1CCCC1.Cl`, the Ratio in assay [1] stood at 1.4; in [5] it was 1; in assay [6], 2.3; in assay [7] it was 3.3. The Ki was 4110 nM in [2]; 1980 nM in assay [3]; 5910 nM in [4]; 1920 nM in [8]; 13400 nM in assay [9].

For the compound `COC(=O)N1CCC[C@H]1C#CCN1CCCC1`, the Ratio came out at 3 in [1], 0.4 in [5], 1.3 in assay [6] and 3.9 in [7]. Also, the Ki is 1480 nM in assay [2]; 1440 nM in assay [3]; 4420 nM in assay [4]; 620 nM in assay [8]; 5750 nM in assay [9].

Consider `CC(=O)N1CCC[C@@H]1C#CCN(C)C`, for which the Ratio in assay [1] was found to be 2.2; in assay [5] it was 8.4; in assay [6], 3.6; in assay [7] it was 8.1. For the same compound, the inhibitory constant (Ki) turned out to be 5250 nM in assay [2]; 1650 nM in [3]; 11800 nM in assay [4]; 13800 nM in assay [8]; 42400 nM in [9].

Consider `CCOC(=O)N1CCC[C@@H]1C#CCN1CCCC1`, for which the Ratio in assay [1] was determined as 4.9; in assay [5], 2.3; in [6], 1.1; in [7] it was 5.5. The Ki stood at 190 nM in assay [2]; 510 nM in [3]; 940 nM in assay [4]; 1160 nM in assay [8]; 1040 nM in assay [9].

Consider `Cl.O=C(N1CCC[C@H]1C#CCN1CCCC1)C(F)(F)F`, for which the Ratio was 2.1 in assay [1], 1.6 in assay [5], 1.4 in assay [6] and 2.9 in assay [7]. Moreover, the Ki in [2] came to 3100 nM; in assay [3], 2220 nM; in [4], 6400 nM; in assay [8], 3450 nM; in [9], 8860 nM.

For `CC(C)(C)OC(=O)N1CCC[C@H]1C#CCN1CCCC1`, the Ratio in [1] was found to be 1.9; in assay [5] it was 3; in assay [6], 6.9; in assay [7], 13. For the same compound, the Ki in assay [2] was found to be 70 nM; in assay [3], 330 nM; in assay [4], 130 nM; in assay [8], 980 nM; in assay [9] it was 900 nM.

Take `O=C1CCCN1CC#CCN1CCCC1` [OXOTREMORINE]: the Ratio in assay [1] stood at 0.03; in assay [5] it was 120; in [6] it was 35; in assay [7], 1. Further, the Ki came out at 140 nM in assay [2]; 0.5 nM in assay [3]; 4 nM in [4]; 60 nM in assay [8]; 140 nM in [9].

Take `CCOC(=O)N1CCC[C@H]1C#CCN1CCCC1`: the Ratio is 8.5 in assay [1], 0.5 in assay [5], 1.2 in assay [6] and 10 in assay [7]. Besides, the Ki stood at 100 nM in assay [2]; 610 nM in assay [3]; 850 nM in [4]; 310 nM in assay [8]; 1000 nM in assay [9].

For the compound `C(#C[C@H]1CCCN1)CN1CCCC1.Cl.Cl`, the Ratio in assay [1] worked out at 2; in [5], 2.5; in [6], 1.5; in assay [7], 3. For the same compound, the Ki in [2] was found to be 6500 nM; in assay [3] it was 1280 nM; in [4] it was 12900 nM; in assay [8] it was 3220 nM; in [9] it was 19600 nM.

As to `CC(=O)N1CCC[C@@H]1C#CCN1CCCC1.Cl`, the Ratio in assay [1] is 3.6; in [5] it was 1; in assay [6] it was 2.7; in assay [7], 9.6. In addition, the Ki came to 170 nM in assay [2]; 450 nM in assay [3]; 610 nM in [4]; 430 nM in [8]; 1630 nM in [9].

Turning to `CN(C)CC#C[C@H]1CCCN1.Cl.Cl`, the Ratio in [1] was 1.1; in [5], 0.5; in [6] it was 1; in assay [7], 1.2. Further, the Ki in [2] was determined as 25200 nM; in [3], 37080 nM; in [4], 28500 nM; in assay [8] it was 18700 nM; in assay [9], 29300 nM.

Turning to `CS(=O)(=O)N1CCC[C@H]1C#CCN1CCCC1.Cl`, the Ratio came out at 1.5 in assay [1], 0.8 in assay [5], 1.6 in assay [6] and 2.5 in [7]. For the same compound, the Ki came to 6050 nM in [2]; 3920 nM in assay [3]; 9190 nM in [4]; 3020 nM in assay [8]; 15100 nM in assay [9].

In the case of `COC(=O)N1CCC[C@@H]1C#CCN1CCCC1`, the Ratio in assay [1] was 1.8; in [5], 1.5; in [6] it was 1.7; in assay [7], 3.2. Further, the Ki came out at 1590 nM in [2]; 530 nM in [3]; 2940 nM in assay [4]; 810 nM in assay [8]; 5060 nM in [9].
